# Paper PMC5974556 (ChemistryOpen, 2018)
# Marks after values point to notes of the source that are not given here.
# Key:
# [1] = system: Caco‐2 cells; assay: Mitochondria activity; assay type: cell-based; conditions: Homo sapiens, Caco-2, 72 h, read-out: Caco‐2 IC50 MTT
# Summary of the method: (§1)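 Cells kept in DMEM+glutamax with 1% NEAA, 1% P/S and 10% FBS at 37 °C, 10% CO2. Seeded 2×10^4 per well for 24 h, then exposed 72 h to test compound at various concentrations in serum-free medium, in triplicate. MTT (5 mg/mL in PBS) added for 2 h, formazan dissolved in DMSO, read at 570 nm. IC50 from % survival; doxorubicin control; MTT and SRB data pooled, mean ± SD, n≥6.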
# [2] = system: EA.hy926 cells; assay: Mitochondria activity; assay type: cell-based; conditions: Homo sapiens, EA.hy 926, 72 h, read-out: EA.hy926 IC50 MTT
# Summary of the method: as §1
# [3] = system: HT‐29 cells; assay: Mitochondria activity; assay type: cell-based; conditions: Homo sapiens, HT-29, 72 h, read-out: HT‐29 IC50 MTT
# Summary of the method: as §1
# [4] = system: HepG2 cells; assay: Protein content; assay type: cell-based; conditions: Homo sapiens, HepG2, 72 h, read-out: HepG2 IC50 SRB
# Summary of the method: (§2)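 Seeded 2×10^4 cells per well for 24 h, then treated with or without test compound for three days, in triplicate. Fixed with 50% TCA for 1 h at 4 °C, washed and dried. Stained 30 min at 4 °C with 0.4% sulforhodamine B in 1% acetic acid, rinsed with 1% acetic acid. Dye redissolved in Tris buffer, absorbance read at 490 nm. Doxorubicin control; MTT and SRB data pooled, mean ± SD, n≥6.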
# [5] = system: HepG2 cells; assay: Intracellular ROS; assay type: cell-based; conditions: Homo sapiens; for activity at 1 µM: HepG2, read-out: Intracellular ROS, percentage compared to the untreated control cells (ROS/SRB), HepG2, 1 μM; for activity at 10 µM: HepG2, read-out: Intracellular ROS, percentage compared to the untreated control cells (ROS/SRB), HepG2, 10 μM
# Summary of the method: (§3)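 Cells grown in DMEM+glutamax with 1% NEAA, 1% P/S and 10% FBS at 37 °C, 10% CO2. Seeded at 2×10^4 cells/well for 24 h, then confluent cells were exposed to test compound at 1 or 10 µM in serum-free medium, with NAC as control. Cells were washed, loaded with DCFH-DA for 30 min, then kept 1 h in phenol red-free DMEM. Fluorescence read at ex 485/em 535 nm, normalised to same-well SRB protein (490 nm) and given as % of untreated cells. Mean ± SD, n≥3; two-tailed t-test with unequal variances.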
# [6] = system: HepG2 cells; assay: Mitochondria activity; assay type: cell-based; conditions: Homo sapiens, HepG2, 72 h, read-out: HepG2 IC50 MTT
# Summary of the method: as §1
# [7] = Ferric reducing antioxidant power; conditions: chemical antioxidant capacity, n=3
# Summary of the method: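 FRAP reagent made from acetate buffer, TPTZ in ethanol and FeCl3·6H2O in dilute HCl, mixed 10:1:1, with TPTZ and iron solutions fresh daily. Sample mixed with reagent 1:9, absorbance read at 593 nm after 4 min. Values expressed as Trolox equivalents by linear regression on a Trolox standard curve; α-tocopherol positive control.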
# [8] = system: EA.hy926 cells; assay: Intracellular ROS; assay type: cell-based; conditions: Homo sapiens; for activity at 1 µM: EA.hy 926, read-out: Intracellular ROS, percentage compared to the untreated control cells (ROS/SRB), EA.hy926, 1 μM; for activity at 10 µM: EA.hy 926, read-out: Intracellular ROS, percentage compared to the untreated control cells (ROS/SRB), EA.hy926, 10 μM
# Summary of the method: as §3
# [9] = system: Caco‐2 cells; assay: Protein content; assay type: cell-based; conditions: Homo sapiens, Caco-2, 72 h, read-out: Caco‐2 IC50 SRB
# Summary of the method: as §2
# [10] = Water solubility, shake flask method in 0.1 M phosphate buffer pH 6.8; assay type: physicochemical; conditions: 37 °C, pH 6.8, aqueous buffer, thermodynamic from solid
# Summary of the method: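 Excess solid added to 1 mL sodium phosphate buffer, pH 6.8. Two conditions: 90 min sonication at 37 °C, or 30 min sonication at 37 °C, 23 h shaking at 300 rpm, then 30 min sonication. Centrifuged 14000 rpm for 5 min, filtered (0.2 µm) at 37 °C and diluted in DMSO. Quantified by LC at maximum absorbance against standard curves; independent triplicates.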
# [11] = system: Caco‐2 cells; assay: Intracellular ROS; assay type: cell-based, human; conditions: protein content normalization, mean±SD, n≥3
# Summary of the method: as §3
# [12] = system: HT‐29 cells; assay: Intracellular ROS; assay type: cell-based; conditions: Homo sapiens; for activity at 1 µM: HT-29, read-out: Intracellular ROS, percentage compared to the untreated control cells (ROS/SRB), HT‐29, 1 μM; for activity at 10 µM: HT-29, read-out: Intracellular ROS, percentage compared to the untreated control cells (ROS/SRB), HT‐29, 10 μM
# Summary of the method: as §3
# [13] = system: EA.hy926 cells; assay: Protein content; assay type: cell-based; conditions: Homo sapiens, EA.hy 926, 72 h, read-out: EA.hy926 IC50 SRB
# Summary of the method: as §2
# [14] = system: HT‐29 cells; assay: Protein content; assay type: cell-based; conditions: Homo sapiens, HT-29, 72 h, read-out: HT‐29 IC50 SRB
# Summary of the method: as §2
# [15] = DPPH radical‐scavenging activity assay; conditions: result in words
# Summary of the method: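 DPPH diluted to 200 µM in MeOH and mixed with an equal volume of test compound in MeOH at various concentrations. Incubated 30 min in the dark at 30 °C, absorbance read at 515 nm. % inhibition corrected for sample absorbance without DPPH. EC50 from fit to the linear part of the curve. Trolox reference; at least three independent experiments.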
Compound,IC50 [1],IC50 [4],IC50 [6],IC50 [9],solubility at 90 min [10],solubility at 24 h [10],"Intracellular ROS, percentage compared to the untreated control cells (ROS/SRB), Caco‐2, 1 μM [11]","Intracellular ROS, percentage compared to the untreated control cells (ROS/SRB), Caco‐2, 10 μM [11]",IC50 [2],IC50 [3],activity at 1 µM [5],activity at 10 µM [5],FRAP [7],activity at 1 µM [8],activity at 10 µM [8],activity at 1 µM [12],activity at 10 µM [12],IC50 [13],IC50 [14],DPPH radical‐scavenging activity [15]
"O=C1C=C(/C=C/c2cccnc2)N(CCCO)C(c2cccnc2)C1 (centres unmarked) [6 f, (E)‐1‐(3‐Hydroxypropyl)‐2‐(pyridin‐3‐yl)‐6‐[2‐(pyridin‐3‐yl)vinyl]‐2,3‐dihydropyridin‐4(1H)‐one]",> 75 µM,> 75 µM,> 75 µM,> 75 µM,2460 ± 57.2 µM,5000 ± 137 µM,100.5±2.4%,–,> 75 µM,> 75 µM,88.8 ± 10.4%,106 ± 13.1%,0.00 Trolox equiv per μM,101 ± 1.3%,106 ± 9.9%,111 ± 8.1%,106 ± 4.1%,> 75 µM,> 75 µM,–
"O=C(/C=C(O)/C=C/c1cccnc1)/C=C/c1cccnc1 [compound 2, (1E,4Z,6E)‐5‐Hydroxy‐1,7‐di(pyridin‐3‐yl)hepta‐1,4,6‐trien‐3‐one]",6.9 ± 2.5 µM,10 ± 1.6 µM,8.3 ± 0.7 µM,7.3 ± 3.1 µM,12.4 ± 0.2 µM,9.2 ± 0.1 µM,104.8±15.1%,142.7±11.9^[b] %,7.9 ± 1.9 µM,8.2 ± 0.8 µM,99 ± 4.6%,90.4 ± 11.9%,0.03 Trolox equiv per μM,112 ± 1.6%,116 ± 3.3%,94 ± 4%,127 ± 7.9%,11.2 ± 2.8 µM,6.1 ± 3.4 µM,no activity
"O=C(/C=C(O)/C=C/c1c[nH]c2ccccc12)/C=C/c1c[nH]c2ccccc12 [compound 3, (1E,4Z,6E)‐5‐Hydroxy‐1,7‐di(1H‐indol‐3‐yl)hepta‐1,4,6‐trien‐3‐one]",3.3 ± 0.3 µM,10.4 ± 1.5 µM,10 ± 1.7 µM,2.1 ± 0.6 µM,19 ± 0.2 µM,11.1 ± 0.1 µM,95.7±7.3%,110.3±6.5^[b] %,11.7 ± 4.6 µM,11.5 ± 6.7 µM,129 ± 8%,382 ± 34%,0.27 Trolox equiv per μM,111 ± 7.5%,218 ± 20.3%,141 ± 21.3%,125 ± 12%,15.2 ± 5.9 µM,15.3 ± 6.6 µM,–

# Second part, led by results:
IC50 [1],IC50 [4],IC50 [6],IC50 [9],solubility at 90 min [10],solubility at 24 h [10],"Intracellular ROS, percentage compared to the untreated control cells (ROS/SRB), Caco‐2, 1 μM [11]","Intracellular ROS, percentage compared to the untreated control cells (ROS/SRB), Caco‐2, 10 μM [11]",Compound,IC50 [2],IC50 [3],activity at 1 µM [5],activity at 10 µM [5],FRAP [7],activity at 1 µM [8],activity at 10 µM [8],activity at 1 µM [12],activity at 10 µM [12],IC50 [13],IC50 [14],DPPH radical‐scavenging activity [15]
7.5 ± 1.6 µM,9.8 ± 1.5 µM,8.2 ± 0.9 µM,9.7 ± 0.6 µM,84.8 ± 2.8 µM,74.2 ± 1.3 µM,110.2±9.5^[b] %,124.3±8.7^[c] %,"O=C(/C=C(O)/C=C/c1ccc[nH]1)/C=C/c1ccc[nH]1 [compound 4, (1E,4Z,6E)‐5‐Hydroxy‐1,7‐di(1H‐pyrrol‐2‐yl)hepta‐1,4,6‐trien‐3‐one]",8.3 ± 0.9 µM,8.9 ± 0.5 µM,75.6 ± 14.6%,121 ± 26.1%,0.79 Trolox equiv per μM,295 ± 38.5%,165 ± 18.9%,105 ± 6.3%,121 ± 8.7%,9 ± 2.2 µM,9.6 ± 0.5 µM,–
28 ± 6.4 µM,21.3 ± 4 µM,20.3 ± 4.1 µM,33.1 ± 4.5 µM,2.9 ± 0.3 µM,2.6 µM,96.7±5.8%,95.8±2.5%,"COc1cc(/C=C/C(=O)CC(=O)/C=C/c2ccc(O)c(OC)c2)ccc1O [curcumin, reference compound]",20 ± 5.9 µM,23.4 ± 5.1 µM,95.9 ± 13.8%,84.2 ± 8.1%,1.11 Trolox equiv per μM,99.9 ± 6.4%,104 ± 7.6%,92.8 ± 5.8%,90.2 ± 6.1%,34.7 ± 10.5 µM,20.3 ± 1.1 µM,–
